Test results taken from ChEMBL document CHEMBL1147364, “An antifungal bibenzyl from the New Zealand liverwort, Plagiochila stephensoniana. Bioactivity-directed isolation, synthesis, and analysis” (J Nat Prod, 1993).
Values after ≈ are worked out from the molar mass of the structure shown. Active and inactive are the calls of the source. No cut-off for these calls is given here.

Key:
[1] = test system: P388; assay: Cytotoxicity against mouse P388 cells after 72 hrs by MTT assay; assay type: functional, cell-based; settings: P388, 72 h
In short: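 P-388 murine leukemia cells incubated 72 h with a 2-fold dilution series of sample. Growth read by MTT tetrazolium staining absorbance. IC50 (µg/ml) is the concentration reducing growth to 50% of a solvent control.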

[2] = test system: Escherichia coli; assay: Antibacterial activity against Escherichia coli at 60 ug/disk by disk diffusion assay; assay type: functional, organism-based
In short: (§1)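 Sample solution dried onto 6-mm filter paper disks at the stated loading. Disks placed on agar plates seeded with the test organism, then incubated. Read-out is the width of the inhibition zone around the disk, in mm.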

[3] = test system: Amorphotheca resinae; assay: Antifungal activity against Cladosporium resinae 10100 at 60 ug/disk by disk diffusion assay; assay type: functional; settings: for zone of inhibition at 60 µg/disc: read-out: IZ; in short: as §1
[4] = test system: Bacillus subtilis; assay: Antibacterial activity against Bacillus subtilis at 2.4 ug/disk by disk diffusion assay; assay type: functional, organism-based; in short: as §1
[5] = test system: Bacillus subtilis; assay: Antibacterial activity against Bacillus subtilis at 12 ug/disk by disk diffusion assay; assay type: functional; settings: read-out: IZ; in short: as §1
[6] = test system: Bacillus subtilis; assay: Antibacterial activity against Bacillus subtilis at 60 ug/disk by disk diffusion assay; assay type: functional; settings: for zone of inhibition at 60 µg/disc: read-out: IZ; in short: as §1
[7] = test system: Bacillus subtilis; assay: Antibacterial activity against Bacillus subtilis at 300 ug/disk by disk diffusion assay; assay type: functional; settings: for zone of inhibition at 300 µg/disc: read-out: IZ; in short: as §1
[8] = test system: Candida albicans; assay: Antifungal activity against Candida albicans 10261 at 2.4 ug/disk by disk diffusion assay; assay type: functional, organism-based; in short: as §1
[9] = test system: Candida albicans; assay: Antifungal activity against Candida albicans 10261 at 12 ug/disk by disk diffusion assay; assay type: functional; settings: for zone of inhibition at 12 µg/disc: read-out: IZ; in short: as §1
[10] = test system: Candida albicans; assay: Antifungal activity against Candida albicans 10261 at 60 ug/disk by disk diffusion assay; assay type: functional; settings: for zone of inhibition at 60 µg/disc: read-out: IZ; in short: as §1
[11] = test system: Candida albicans; assay: Antifungal activity against Candida albicans 10261 at 300 ug/disk by disk diffusion assay; assay type: functional; settings: for zone of inhibition at 300 µg/disc: read-out: IZ; in short: as §1
[12] = test system: Trichophyton mentagrophytes; assay: Antifungal activity against Trichophyton mentagrophytes 10100 at 2.4 ug/disk by disk diffusion assay; assay type: functional; settings: for zone of inhibition at 2.4 µg/disc: read-out: IZ; in short: as §1
[13] = test system: Trichophyton mentagrophytes; assay: Antifungal activity against Trichophyton mentagrophytes 10100 at 12 ug/disk by disk diffusion assay; assay type: functional; settings: read-out: IZ; in short: as §1
[14] = test system: Trichophyton mentagrophytes; assay: Antifungal activity against Trichophyton mentagrophytes 10100 at 60 ug/disk by disk diffusion assay; assay type: functional; settings: for zone of inhibition at 60 µg/disc: read-out: IZ; in short: as §1
[15] = test system: Trichophyton mentagrophytes; assay: Antifungal activity against Trichophyton mentagrophytes 10100 at 300 ug/disk by disk diffusion assay; assay type: functional; settings: for zone of inhibition at 300 µg/disc: read-out: IZ; in short: as §1
[16] = test system: Candida albicans; assay: Antifungal activity against Candida albicans 10261 by tube assay method; assay type: functional
In short: (§2)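 MIC by standard tube dilution assay. Minimum fungicidal concentration is also reported in µg/ml.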

[17] = test system: Trichophyton mentagrophytes; assay: Antifungal activity against Trichophyton mentagrophytes 10100 by tube assay method; assay type: functional; in short: as §2
[18] = Cytotoxicity against african green monkey BSC cells at 60 ug/mL after 24 hrs; assay type: cell-based; settings: chlorocebus aethiops
In short: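 Sample on 6-mm filter paper disks placed directly on BSC-1 monkey kidney cells, incubated 24 h, examined by inverted microscope. Cytotoxic zone scored as +, ++, +++ or whole well.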

[19] = test system: Human alphaherpesvirus 1; assay: Antiviral activity against Herpes simplex virus type 1 ATCC VR 733 infected in african green monkey BSC cells assessed as inhibition of virus-induced cytopathic effect; assay type: functional, organism-based
In short: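 Sample dried onto 6-mm filter paper disks placed directly on BSC-1 (African green monkey kidney) cell monolayers, which were infected with HSV type 1 (ATCC VR 733). After 24 h incubation, examined by inverted microscope. Zone of viral and/or cytotoxic inhibition around the disk recorded.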

[20] = test system: Poliovirus 1; assay: Antiviral activity against Poliovirus type 1 infected in african green monkey BSC cells assessed as inhibition of virus-induced cytopathic effect; assay type: functional, organism-based
In short: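 Sample is dried onto 6-mm filter-paper disks and placed directly on BSC-1 (African green monkey kidney) cell monolayers. Cells are infected with Polio Type I (Pfizer vaccine strain) and incubated 24 h. Wells are examined by inverted microscope for a zone of viral and/or cytotoxic inhibition around the disk. Cytotoxicity is scored as zone size (+, ++, +++, whole well).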

[21] = test system: Gloeophyllum trabeum; assay: Antifungal activity against Gloeophyllum trabeum; assay type: functional, organism-based
[22] = test system: Postia placenta; assay: Antifungal activity against Poria placenta; assay type: functional, organism-based; settings: Rhodonia placenta
[23] = test system: Pseudomonas aeruginosa; assay: […] aeruginosa at 60 ug/disk by disk diffusion assay; assay type: functional, organism-based; in short: as §1
[24] = test system: Amorphotheca resinae; assay: Antifungal activity against Cladosporium resinae 10100 at 300 ug/disk by disk diffusion assay; assay type: functional, organism-based; in short: as §1
[25] = test system: Escherichia coli; assay: Antibacterial activity against Escherichia coli at 10 ug/disk by disk diffusion assay; assay type: functional, organism-based
In short: (§3)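 Sample solution dried onto 6-mm filter-paper disks, which are laid on seeded agar Petri dishes and incubated.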

[26] = test system: Bacillus subtilis; assay: Antibacterial activity against Bacillus subtilis at 30 ug/disk by disk diffusion assay; assay type: functional; settings: read-out: IZ; in short: as §1
[27] = test system: Amorphotheca resinae; assay: Antifungal activity against Cladosporium resinae 10100 at 100 units/disk by disk diffusion assay; assay type: functional, organism-based; in short: as §3
[28] = test system: Trichophyton mentagrophytes; assay: Antifungal activity against Trichophyton mentagrophytes 10100 at 100 units/disk by disk diffusion assay; assay type: functional, organism-based; in short: as §3

Compound	IC50 [1]	Activity [2]	zone of inhibition at 60 µg/disc [14]	MFC [16]	MIC [16]	MFC [17]	MIC [17]	Activity [18]	Activity [3]	Activity [6]	Activity [7]	Activity [10]	Activity [11]	Activity [15]	Activity [24]	Activity [14]	also measured
COc1cccc(/C=C/c2ccc(O)cc2)c1 [(E)-5-METHOXY-4'-STILBENOL]	9.9 µg/mL (≈ 43.8 µM)	inactive	6 mm	125 µg/mL (≈ 552 µM)	31.2 µg/mL (≈ 138 µM)	31.2 µg/mL (≈ 138 µM)	31.2 µg/mL (≈ 138 µM)										zone of inhibition at 60 µg/disc [3]: 2 mm; Activity [4]: inactive; zone of inhibition at 12 µg/disc [5]: 2 mm; zone of inhibition at 60 µg/disc [6]: 4 mm; zone of inhibition at 300 µg/disc [7]: 6 mm; Activity [8]: inactive; Activity [9]: inactive; zone of inhibition at 60 µg/disc [10]: 2 mm; zone of inhibition at 300 µg/disc [11]: 7 mm; zone of inhibition at 2.4 µg/disc [12]: 2 mm; zone of inhibition at 12 µg/disc [13]: 8 mm; zone of inhibition at 300 µg/disc [15]: 10 mm
Cc1cccc(O)c1 [METACRESOL]		inactive	2 mm					Not Active	inactive	inactive	inactive	inactive	inactive	inactive			
COc1cccc(CCc2ccc(O)cc2)c1	> 25 µg/mL	inactive	7 mm	125 µg/mL (≈ 548 µM)	125 µg/mL (≈ 548 µM)	62.5 µg/mL (≈ 274 µM)	62.5 µg/mL (≈ 274 µM)										Activity [19]: inactive; Activity [20]: inactive; IC50 [21]: 87 µg/mL (≈ 381 µM); IC50 [22]: 11 µg/mL (≈ 48.2 µM); zone of inhibition at 60 µg/disc [3]: 2 mm; Activity [4]: inactive; zone of inhibition at 12 µg/disc [5]: 3 mm; zone of inhibition at 60 µg/disc [6]: 5 mm; zone of inhibition at 300 µg/disc [7]: 5 mm; Activity [8]: inactive; zone of inhibition at 12 µg/disc [9]: 2 mm; zone of inhibition at 60 µg/disc [10]: 10 mm; zone of inhibition at 300 µg/disc [11]: 10 mm; Activity [12]: inactive; zone of inhibition at 12 µg/disc [13]: 7 mm; zone of inhibition at 300 µg/disc [15]: 7 mm; Activity [23]: inactive
COc1cccc(/C=C\c2ccc(O[Si](C)(C)C(C)(C)C)cc2)c1		inactive						Not Active	inactive	inactive	inactive	inactive	inactive	inactive	inactive	inactive	
COc1cccc(/C=C\c2ccc(O)cc2)c1	16.3 µg/mL (≈ 72 µM)		10 mm	62.5 µg/mL (≈ 276 µM)	31.2 µg/mL (≈ 138 µM)	15.6 µg/mL (≈ 69 µM)	12.6 µg/mL (≈ 55.8 µM)										zone of inhibition at 60 µg/disc [3]: 3 mm; Activity [4]: inactive; zone of inhibition at 12 µg/disc [5]: 4 mm; zone of inhibition at 60 µg/disc [6]: 9 mm; zone of inhibition at 300 µg/disc [7]: 9 mm; Activity [8]: inactive; zone of inhibition at 12 µg/disc [9]: 2 mm; zone of inhibition at 60 µg/disc [10]: 7 mm; zone of inhibition at 300 µg/disc [11]: 7 mm; zone of inhibition at 2.4 µg/disc [12]: 5 mm; zone of inhibition at 12 µg/disc [13]: 7 mm; zone of inhibition at 300 µg/disc [15]: 10 mm
COc1ccc(CCc2cccc(OC)c2)cc1		inactive						Not Active	inactive	inactive	inactive	inactive	inactive	inactive		inactive	
GENTAMICIN																	inhibition zone (IZ) [25]: 8 mm
COc1cccc(CCc2ccc(O[Si](C)(C)C(C)(C)C)cc2)c1	> 25 µg/mL	inactive		> 1000 µg/mL	> 1000 µg/mL	> 1000 µg/mL	> 1000 µg/mL	Not Active	inactive	inactive	inactive	inactive	inactive	inactive	inactive	inactive	
O=C(N[C@H](CO)[C@H](O)c1ccc([N+](=O)[O-])cc1)C(Cl)Cl [CHLORAMPHENICOL]																	zone of inhibition at 30 µg/disc [26]: 12 mm
CO[C@@]12[C@H](COC(N)=O)C3=C(C(=O)C(C)=C(N)C3=O)N1C[C@@H]1N[C@@H]12 [MITOMYCIN]	0.02 µg/mL (≈ 0.0598 µM)																
C(=C\c1ccccc1)/c1ccccc1		inactive							inactive	inactive	inactive	inactive	inactive	inactive	inactive	inactive	
COc1cccc(/C=C/c2ccc(O[Si](C)(C)C(C)(C)C)cc2)c1		inactive						Not Active	inactive	inactive	inactive	inactive	inactive	inactive	inactive	inactive	
NYSTATIN				31.2 µg/mL	31.2 µg/mL	62.5 µg/mL	62.5 µg/mL										inhibition zone (IZ) [27]: 10 mm; inhibition zone (IZ) [28]: 8 mm
